Measured values from different studies.
Read-out: cell growth or viability

SMILES | cell line | test | conditions | measurement | result
CCc1nc(C(N)=O)c(Nc2ccc(N3CCC(N4CCN(C)CC4)CC3)c(OC)c2)nc1NC1CCOCC1 | G-361 | – | 72 h | GI50 | 1.17 µM
O=C(CCc1ccc(Cl)cc1)N1C(=O)C(=Nc2ccc(Cl)cc2Br)c2ccccc21 | B16 | MTT | 48 h | IC50 | 23.6 µM
CN(C)CCNC(=O)c1ccc(-c2nc3ccc4[nH]ncc4c3c3c2CCCCC3)cc1 | G-361 | – | 72 h | GI50 | > 10 µM
N#Cc1ccc(-c2cc(COc3cc(=O)oc4ccccc34)on2)cc1 | Z-138 | MTS | 72 h | IC50 | > 100 µM
Cc1nc(NC(=O)N2CCC[C@H]2C(N)=O)sc1-c1ccnc(C(C)(C)C(F)(F)F)c1 | BT-20 | ATP luminescence | 5 days | EC50 | 2.48 µM
Cc1n[nH]c2ccc3nc(-c4ccc(C(=O)NCCN(C)C)cc4F)c4c(c3c12)CCCCC4 | G-361 | – | 72 h | GI50 | > 10 µM
FC(F)(F)c1cc(OCc2cc(-c3ccccc3)no2)c2ccccc2n1 | Z-138 | MTS | 72 h | IC50 | 68.2 µM
Cc1ccc(CN2C(=O)C(=Nc3c(C(C)C)cccc3C(C)C)c3ccccc32)cc1 | B16 | MTT | 48 h | IC50 | 57.2 µM
CN(C)CCNC(=O)c1ccc(-c2nc3ccc4[nH]ncc4c3c3c2CCCCC3)c(F)c1 | G-361 | – | 72 h | GI50 | 3.55 µM
O=C1C(=Nc2ccc(Cl)cc2Br)c2ccccc2N1Cc1ccc(Br)cc1 | B16 | MTT | 48 h | IC50 | 1.65 µM
C[C@H](Nc1ccc2c(c1)OCCn1cc(N3C(=O)OC[C@H]3C(F)F)nc1-2)C(N)=O | BT-20 | ATP luminescence | 5 days | EC50 | 0.449 µM
C=CCN1C(=O)C(=Nc2cccc(C)c2)c2ccccc21 | B16 | MTT | 48 h | IC50 | 28.6 µM
O=c1cc(OCc2cc(-c3ccccn3)no2)c2ccccc2o1 | Z-138 | MTS | 72 h | IC50 | > 100 µM
Cc1nc(Nc2ncc(C(=O)Nc3c(C)cccc3Cl)s2)cc(N2CC[C@H](O)C2)n1 | Z-138 | ATP luminescence | 10 µM, 72 h | inhibition | 56%
